Test results taken from ChEMBL document CHEMBL3804761, “Synthesis of a stable and orally bioavailable englerin analogue” (Bioorg Med Chem Lett, 2016).

Assays:
Type in all cases: functional
[1] = Growth inhibition of human UACC62 cells incubated for 48 hrs by sulforhodamine B assay; settings: UACC-62, 48 h; for TGI: read-out: pTGI (converted)
Summary of the method: (§1)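 Tested in the standard NCI 60-cell-line protocol with two-day drug exposure and a sulforhodamine B endpoint. Compounds were first screened at a single final concentration of 10 µM, reported as growth percent. They were then run as five 10-fold dilutions starting from a high concentration of 100 µM to give dose-response curves.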

[2] = system: MCF7; experiment: Growth inhibition of human MCF7 cells incubated for 48 hrs by sulforhodamine B assay; settings: MCF7, 48 h; for CC50: read-out: pLC50 (the source's name) (converted); for TGI: read-out: pTGI (converted)
Summary of the method: (§2)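 NCI 60-cell-line panel, standard protocol. Cells exposed to compound for two days, growth read by sulforhodamine B staining. Tested at five 10-fold dilutions, top concentration 100 µM, to give dose-response curves.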

[3] = system: SN12C; experiment: Growth inhibition of human SN12C cells assessed as cell growth at 10 uM incubated for 48 hrs by sulforhodamine B assay relative to control; settings: read-out: Activity
Summary of the method: (§3)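 Run in the standard NCI 60-cell-line screen. Cells were exposed to drug for two days, and the read-out was sulforhodamine B staining. Compound was tested at a single final concentration of 10 µM in every line, and results are reported as growth percent.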

[4] = Growth inhibition of human SNB19 cells assessed as cell growth at 10 uM incubated for 48 hrs by sulforhodamine B assay relative to control; settings: SNB-19, 48 h, read-out: Activity; summary of the method: as §3
[5] = system: Malme-3M; experiment: Growth inhibition of human MALME-3M cells assessed as cell growth at 10 uM incubated for 48 hrs by sulforhodamine B assay relative to control; settings: read-out: Activity; summary of the method: as §3
[6] = system: SK-MEL-2; experiment: Growth inhibition of human SK-MEL-2 cells incubated for 48 hrs by sulforhodamine B assay; settings: SK-MEL-2, 48 h; for TGI: read-out: pTGI (converted); summary of the method: as §2
[7] = Growth inhibition of human RXF393 cells assessed as cell growth at 10 uM incubated for 48 hrs by sulforhodamine B assay relative to control; settings: RXF 393, 48 h, read-out: Activity; summary of the method: as §3
[8] = system: SK-MEL-28; experiment: Growth inhibition of human SK-MEL-28 cells assessed as cell growth at 10 uM incubated for 48 hrs by sulforhodamine B assay relative to control; settings: SK-MEL-28, 48 h, read-out: Activity; summary of the method: as §3
[9] = Growth inhibition of human DU145 cells assessed as cell growth at 10 uM incubated for 48 hrs by sulforhodamine B assay relative to control; settings: DU-145, 48 h, read-out: Activity; summary of the method: as §3
[10] = Growth inhibition of human MOLT4 cells incubated for 48 hrs by sulforhodamine B assay; settings: MOLT-4, 48 h; for TGI: read-out: pTGI (converted); summary of the method: as §2
[11] = Growth inhibition of human HCT15 cells incubated for 48 hrs by sulforhodamine B assay; settings: HCT-15, 48 h; for TGI: read-out: pTGI (converted); summary of the method: as §2
[12] = Growth inhibition of human UO31 cells assessed as cell growth at 10 uM incubated for 48 hrs by sulforhodamine B assay relative to control; settings: UO-31, 48 h, read-out: Activity
Summary of the method: (§4)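 NCI 60-cell line standard protocol, one-dose screen: single final concentration 10 µM, 2-day drug exposure, sulforhodamine B (SRB) endpoint; read-out is growth percent relative to untreated control.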

[13] = Growth inhibition of human SKOV3 cells incubated for 48 hrs by sulforhodamine B assay; settings: SK-OV-3, 48 h; for TGI: read-out: pTGI (converted); summary of the method: as §1
[14] = system: NCI-H322M; experiment: Growth inhibition of human NCI-H322M cells assessed as cell growth at 10 uM incubated for 48 hrs by sulforhodamine B assay relative to control; settings: read-out: Activity; summary of the method: as §3
[15] = system: U-251; experiment: Growth inhibition of human U251 cells assessed as cell growth at 10 uM incubated for 48 hrs by sulforhodamine B assay relative to control; settings: U-251, 48 h, read-out: Activity; summary of the method: as §4
[16] = system: SR; experiment: Growth inhibition of human SR cells assessed as cell growth at 10 uM incubated for 48 hrs by sulforhodamine B assay relative to control; settings: read-out: Activity; summary of the method: as §3
[17] = Growth inhibition of human COLO205 cells incubated for 48 hrs by sulforhodamine B assay; settings: COLO 205, 48 h; for CC50: read-out: pLC50 (the source's name) (converted); for TGI: read-out: pTGI (converted); summary of the method: as §2
[18] = system: NCI-H23; experiment: Growth inhibition of human NCI-H23 cells incubated for 48 hrs by sulforhodamine B assay; settings: NCI-H23, 48 h; for TGI: read-out: pTGI (converted); summary of the method: as §2
[19] = Growth inhibition of human IGROV1 cells assessed as cell growth at 10 uM incubated for 48 hrs by sulforhodamine B assay relative to control; settings: IGROV-1, 48 h, read-out: Activity; summary of the method: as §3
[20] = Growth inhibition of human Hs 578T cells incubated for 48 hrs by sulforhodamine B assay; settings: for CC50: read-out: pLC50 (the source's name) (converted); for TGI: read-out: pTGI (converted)
[21] = system: M14; experiment: Growth inhibition of human M14 cells incubated for 48 hrs by sulforhodamine B assay; settings: M14, 48 h; for TGI: read-out: pTGI (converted); summary of the method: as §2
[22] = Growth inhibition of human OVCAR3 cells incubated for 48 hrs by sulforhodamine B assay; settings: OVCAR-3, 48 h; for TGI: read-out: pTGI (converted); summary of the method: as §2
[23] = system: 786-0; experiment: Growth inhibition of human 786-0 cells assessed as cell growth at 10 uM incubated for 48 hrs by sulforhodamine B assay relative to control; settings: 786-0, 48 h, read-out: Activity; summary of the method: as §3
[24] = Growth inhibition of human BT549 cells incubated for 48 hrs by sulforhodamine B assay; settings: BT-549, 48 h; for CC50: read-out: pLC50 (the source's name) (converted); for TGI: read-out: pTGI (converted); summary of the method: as §2
[25] = system: K562; experiment: Growth inhibition of human K562 cells assessed as cell growth at 10 uM incubated for 48 hrs by sulforhodamine B assay relative to control; settings: K562, 48 h, read-out: Activity; summary of the method: as §3
[26] = system: NCI-H522; experiment: Growth inhibition of human NCI-H522 cells assessed as cell growth at 10 uM incubated for 48 hrs by sulforhodamine B assay relative to control; settings: NCI-H522, 48 h, read-out: Activity; summary of the method: as §3
[27] = system: ACHN; experiment: Growth inhibition of human ACHN cells incubated for 48 hrs by sulforhodamine B assay; settings: for TGI: read-out: pTGI (converted); summary of the method: as §2
[28] = Growth inhibition of human TK10 cells incubated for 48 hrs by sulforhodamine B assay; settings: TK-10, 48 h; for CC50: read-out: pLC50 (the source's name) (converted); for TGI: read-out: pTGI (converted); summary of the method: as §1
[29] = Growth inhibition of human UO31 cells incubated for 48 hrs by sulforhodamine B assay; settings: UO-31, 48 h; for CC50: read-out: pLC50 (the source's name) (converted); for TGI: read-out: pTGI (converted); summary of the method: as §1
[30] = system: SN12C; experiment: Growth inhibition of human SN12C cells incubated for 48 hrs by sulforhodamine B assay; settings: for CC50: read-out: pLC50 (the source's name) (converted); for TGI: read-out: pTGI (converted); summary of the method: as §1

## CC(C)[C@@]12C[C@@H](NC(=O)CO)[C@@](C)(O1)[C@@H]1CC[C@@H](C)[C@H]1[C@@H]2OC(=O)c1ccc2ccccc2c1
[1]
  GI50: 13.5 µM
  LC50 (lethal concentration, 50% net cell kill): 55 µM
  TGI: 26.9 µM
[2]
  GI50: 15.8 µM
  CC50: 72.4 µM
  TGI: 33.9 µM
[3]
  growth at 10 µM: 66.7%
[4]
  growth at 10 µM: 97.2%
[5]
  growth at 10 µM: 85.3%
[6]
  GI50: 17 µM
  LC50: 60.3 µM
  TGI: 31.6 µM
[7]
  growth at 10 µM: 61.6%
[8]
  growth at 10 µM: 93.2%
[9]
  growth at 10 µM: 98.4%
[10]
  GI50: 18.6 µM
  LC50: 89.1 µM
  TGI: 40.7 µM
[11]
  GI50: 16.6 µM
  LC50: 61.7 µM
  TGI: 31.6 µM
[12]
  growth at 10 µM: 63.3%
[13]
  GI50: 15.8 µM
  LC50: 56.2 µM
  TGI: 30.2 µM
[14]
  growth at 10 µM: 89.5%
[15]
  growth at 10 µM: 79.3%
[16]
  growth at 10 µM: 82.5%
[17]
  GI50: 19.1 µM
  CC50: 61.7 µM
  TGI: 34.7 µM
[18]
  GI50: 14.1 µM
  LC50: 57.5 µM
  TGI: 28.2 µM
[19]
  growth at 10 µM: 94.3%
[20]; read-out: GI50
  GI50: 2230 nM
[20]; read-out: pGI50 (converted)
  GI50: 2240 nM
[20]
  CC50: > 100 µM
  TGI: 8.91 µM
[21]
  GI50: 16.6 µM
  LC50: 58.9 µM
  TGI: 31.6 µM
[22]
  GI50: 17 µM
  LC50: 57.5 µM
  TGI: 30.9 µM
[23]
  growth at 10 µM: 85%
[24]
  GI50: 14.8 µM
  CC50: 57.5 µM
  TGI: 28.8 µM
[25]
  growth at 10 µM: 91.2%
[26]
  growth at 10 µM: 77.7%
[27]
  GI50: 5.37 µM
  LC50 (concentration killing 50% of cells): 42.7 µM
  TGI: 17 µM
[28]
  GI50: 19.1 µM
  CC50: 60.3 µM
  TGI: 33.9 µM
[29]
  GI50: 11.5 µM
  CC50: 50.1 µM
  TGI: 24 µM
[30]
  GI50: 11 µM
  CC50: 55 µM
  TGI: 24.5 µM

## C/C(=C\C(=O)O[C@H]1[C@@H]2[C@H](C)CC[C@H]2[C@]2(C)O[C@@]1(C(C)C)C[C@H]2NC(=O)CO)c1ccccc1
[1]
  GI50: 35.5 µM
  LC50 (lethal concentration, 50% net cell kill): > 100 µM
  TGI: > 100 µM
[2]
  GI50: 27.5 µM
  CC50: > 100 µM
  TGI: > 100 µM
[3]
  growth at 10 µM: 84.6%
[4]
  growth at 10 µM: 108%
[5]
  growth at 10 µM: 95.9%
[6]
  GI50: 31.6 µM
  LC50: > 100 µM
  TGI: > 100 µM
[7]
  growth at 10 µM: 73.5%
[8]
  growth at 10 µM: 118%
[9]
  growth at 10 µM: 119%
[10]
  GI50: 25.7 µM
  LC50: > 100 µM
  TGI: 81.3 µM
[11]
  GI50: 34.7 µM
  LC50: > 100 µM
  TGI: > 100 µM
[12]
  growth at 10 µM: 17.5%
[13]
  GI50: 30.2 µM
  LC50: > 100 µM
  TGI: > 100 µM
[14]
  growth at 10 µM: 105%
[15]
  growth at 10 µM: 91.8%
[16]
  growth at 10 µM: 117%
[17]
  GI50: 22.9 µM
  CC50: > 100 µM
  TGI: 83.2 µM
[18]
  GI50: 38.9 µM
  LC50: > 100 µM
  TGI: > 100 µM
[19]
  growth at 10 µM: 104%
[20]; read-out: GI50
  GI50: 2240 nM
[20]; read-out: pGI50 (converted)
  GI50: 2240 nM
[20]
  CC50: > 100 µM
  TGI: 6.92 µM
[21]
  GI50: 44.7 µM
  LC50: > 100 µM
  TGI: > 100 µM
[22]
  GI50: 32.4 µM
  LC50: > 100 µM
  TGI: 93.3 µM
[23]
  growth at 10 µM: 93.5%
[24]
  GI50: 22.4 µM
  CC50: > 100 µM
  TGI: 69.2 µM
[25]
  growth at 10 µM: 92.3%
[26]
  growth at 10 µM: 92.5%
[27]
  GI50: 3.31 µM
  LC50 (concentration killing 50% of cells): > 100 µM
  TGI: 16.2 µM
[28]
  GI50: 83.2 µM
  CC50: > 100 µM
  TGI: > 100 µM
[29]
  GI50: 3.02 µM
  CC50: > 100 µM
  TGI: 12 µM
[30]
  GI50: 11.5 µM
  CC50: > 100 µM
  TGI: 66.1 µM
